Data from ChEMBL document CHEMBL3603828, “Imine/amide-imidazole conjugates derived from 5-amino-4-cyano-N1-substituted benzyl imidazole: Microwave-assisted synthesis and anticancer activity via selective topoisomerase-II-α inhibition” (Bioorg Med Chem, 2015).
Calls of active or inactive are those of the source. The calls are words filed in the database; no cut-off is given here.

Experiments:
[1] = test system: A549; assay: Antiproliferative activity against human A549 cells by MTT assay; type: functional, cell-based
Summary of the method: (§1)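 Cells from NCCS were grown in DMEM with 10% FBS and antibiotics at 37 °C under 5% CO₂. They were seeded at 8000 cells/well after trypan blue counting. Compounds were made up as 100 mM DMSO stocks and diluted in serum-free DMEM. MTT was added and cells were held 4 h at room temperature in the dark. Formazan was dissolved in DMSO and read at 570 nm. Values are averages of three independent experiments, each run in triplicate.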

[2] = test system: HepG2; assay: Antiproliferative activity against human HepG2 cells by MTT assay; type: functional, cell-based; summary of the method: as §1
[3] = Antiproliferative activity against human H460 cells by MTT assay; type: functional, cell-based; settings: NCI-H460; summary of the method: as §1
[4] = test system: PBMC; assay: Cytotoxic activity against human PBMC by MTT assay; type: cell-based
Summary of the method: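 Human peripheral blood mononuclear cells served as the normal control in an MTT read-out. Formazan was formed over 4 h at room temperature in the dark, dissolved in DMSO and read at 570 nm. Results are mean SD of three independent experiments.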

[5] = biological target: T1, DNA topoisomerase 2-alpha (Homo sapiens, UniProt P11388); assay: Inhibition of human topoisomerase-2 alpha assessed as reduction in enzyme-mediated kinetoplast DNA decatenation at 100 uM incubated for 30 mins by ethidium bromide staining based agarose gel electrophoresis method
T1 sequence (P11388 whole entry): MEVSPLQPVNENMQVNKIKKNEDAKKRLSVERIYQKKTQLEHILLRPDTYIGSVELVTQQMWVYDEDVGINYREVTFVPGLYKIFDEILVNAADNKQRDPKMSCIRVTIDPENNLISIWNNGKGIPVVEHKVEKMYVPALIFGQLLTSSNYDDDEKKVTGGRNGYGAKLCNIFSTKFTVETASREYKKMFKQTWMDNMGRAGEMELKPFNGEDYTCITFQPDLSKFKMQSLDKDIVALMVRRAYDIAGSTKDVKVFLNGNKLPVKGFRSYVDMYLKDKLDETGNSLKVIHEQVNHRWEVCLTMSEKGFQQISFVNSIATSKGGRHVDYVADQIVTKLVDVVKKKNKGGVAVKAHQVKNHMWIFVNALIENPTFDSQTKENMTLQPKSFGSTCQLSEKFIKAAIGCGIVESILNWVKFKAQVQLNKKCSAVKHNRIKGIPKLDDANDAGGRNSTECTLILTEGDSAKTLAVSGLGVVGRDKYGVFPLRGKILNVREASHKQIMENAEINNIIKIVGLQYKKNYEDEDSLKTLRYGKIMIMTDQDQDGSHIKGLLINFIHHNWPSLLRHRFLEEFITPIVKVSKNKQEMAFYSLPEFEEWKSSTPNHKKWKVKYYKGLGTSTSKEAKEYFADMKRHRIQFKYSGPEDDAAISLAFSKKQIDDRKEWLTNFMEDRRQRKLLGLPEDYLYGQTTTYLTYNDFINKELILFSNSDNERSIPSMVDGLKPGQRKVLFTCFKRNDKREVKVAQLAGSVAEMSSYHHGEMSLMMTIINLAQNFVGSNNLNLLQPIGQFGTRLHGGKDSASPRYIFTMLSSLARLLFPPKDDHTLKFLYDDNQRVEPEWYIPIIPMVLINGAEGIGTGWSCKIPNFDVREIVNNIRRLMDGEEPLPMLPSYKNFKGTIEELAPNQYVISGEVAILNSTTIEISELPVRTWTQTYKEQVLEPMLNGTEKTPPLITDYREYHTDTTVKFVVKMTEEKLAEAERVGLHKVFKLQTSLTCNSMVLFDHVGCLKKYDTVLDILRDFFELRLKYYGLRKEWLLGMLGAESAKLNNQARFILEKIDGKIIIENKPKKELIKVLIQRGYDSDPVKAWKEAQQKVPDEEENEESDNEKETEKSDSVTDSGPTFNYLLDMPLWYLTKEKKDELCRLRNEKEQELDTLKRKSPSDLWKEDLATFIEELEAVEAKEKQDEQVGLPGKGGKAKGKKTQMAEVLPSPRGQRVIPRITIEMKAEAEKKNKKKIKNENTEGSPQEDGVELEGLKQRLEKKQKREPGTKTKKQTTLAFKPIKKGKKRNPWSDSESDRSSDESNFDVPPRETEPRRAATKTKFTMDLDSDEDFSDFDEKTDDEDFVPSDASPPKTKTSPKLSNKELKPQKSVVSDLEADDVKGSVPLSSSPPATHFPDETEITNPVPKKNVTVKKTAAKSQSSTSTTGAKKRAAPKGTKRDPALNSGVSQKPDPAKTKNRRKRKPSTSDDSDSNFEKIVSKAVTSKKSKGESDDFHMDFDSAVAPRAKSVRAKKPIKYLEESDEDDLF
Summary of the method: (§2)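 Reactions with 2–4 units purified human topoisomerase II and 150 ng kDNA were set up on ice. Buffer was Tris-HCl pH 8 with NaCl, MgCl₂, DTT, BSA and ATP, and drug was 100 µM. Incubation was 30 min at 37 °C, then SDS and proteinase K for 15 min. Products were resolved on 1% agarose with ethidium bromide, visualized under UV and quantified.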

[6] = test system: A549; assay: Induction of ROS generation in human A549 cells at 1 to 25 uM incubated for 24 hrs by DHE staining based assay; type: functional, cell-based
Summary of the method: (§3)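 Cells were seeded in DMEM/10% FBS at 8000 per well and treated for 24 h. They were washed with PBS, stained with DHE for 30 min at 37 °C and washed with ice-cold PBS. Fluorescence OD was then read on a microplate reader.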

[7] = test system: HepG2; assay: Induction of ROS generation in human HepG2 cells at 1 to 25 uM incubated for 24 hrs by DHE staining based assay; type: functional, cell-based; summary of the method: as §3
[8] = test system: NCI-H460; assay: Induction of ROS generation in human H460 cells at 1 to 25 uM incubated for 24 hrs by DHE staining based assay; type: functional, cell-based; summary of the method: as §3
[9] = test system: A549; assay: Induction of mitochondrial membrane depolarization in human A549 cells at 1 to 25 uM incubated for 24 hrs by JC1 staining based assay; type: functional, cell-based
Summary of the method: (§4)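 Cells were seeded at 8000 per well and treated for 24 h. JC-1 dye was added directly to the medium for 30 min at 37 °C, then excess dye was washed off with PBS. Membrane potential was read as the OD590/OD527 ratio.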

[10] = test system: HepG2; assay: Induction of mitochondrial membrane depolarization in human HepG2 cells at 1 to 25 uM incubated for 24 hrs by JC1 staining based assay; type: functional, cell-based; summary of the method: as §4
[11] = test system: NCI-H460; assay: Induction of mitochondrial membrane depolarization in human H460 cells at 1 to 25 uM incubated for 24 hrs by JC1 staining based assay; type: functional, cell-based; summary of the method: as §4
[12] = biological target: T1, DNA topoisomerase 2-alpha; assay: Inhibition of human topoisomerase-2 alpha assessed as reduction in enzyme-mediated kinetoplast DNA decatenation incubated for 30 mins by ethidium bromide staining based agarose gel electrophoresis method; summary of the method: as §2
[13] = biological target: T2, DNA topoisomerase 1 (Homo sapiens) (UniProt P11387); assay: Inhibition of human topoisomerase-1 assessed as reduction in enzyme-mediated DNA relaxation at 100 uM incubated for 30 mins by ethidium bromide staining based agarose gel electrophoresis method
T2 sequence (whole entry): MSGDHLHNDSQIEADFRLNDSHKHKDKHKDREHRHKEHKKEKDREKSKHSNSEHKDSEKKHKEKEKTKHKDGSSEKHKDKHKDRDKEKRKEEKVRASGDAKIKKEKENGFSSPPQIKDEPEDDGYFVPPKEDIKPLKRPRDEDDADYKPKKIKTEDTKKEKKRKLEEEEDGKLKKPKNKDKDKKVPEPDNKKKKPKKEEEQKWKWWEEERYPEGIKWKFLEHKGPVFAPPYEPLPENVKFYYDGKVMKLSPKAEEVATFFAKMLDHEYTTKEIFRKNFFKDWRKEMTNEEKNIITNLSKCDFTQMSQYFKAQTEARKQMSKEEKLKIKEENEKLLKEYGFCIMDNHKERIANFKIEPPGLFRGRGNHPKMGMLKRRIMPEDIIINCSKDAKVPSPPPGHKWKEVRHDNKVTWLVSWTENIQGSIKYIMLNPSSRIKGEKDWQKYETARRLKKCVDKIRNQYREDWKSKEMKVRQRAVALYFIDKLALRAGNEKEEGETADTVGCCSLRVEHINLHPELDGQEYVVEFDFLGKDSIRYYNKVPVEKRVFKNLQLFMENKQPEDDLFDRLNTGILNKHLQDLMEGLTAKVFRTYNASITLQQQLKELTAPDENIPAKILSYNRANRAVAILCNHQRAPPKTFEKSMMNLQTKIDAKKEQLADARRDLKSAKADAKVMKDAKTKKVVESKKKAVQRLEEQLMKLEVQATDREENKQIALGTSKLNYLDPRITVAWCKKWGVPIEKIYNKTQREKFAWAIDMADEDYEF
Summary of the method: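 Purified human Topo I was used with 250 ng supercoiled DNA. Buffer was Tris-HCl pH 7.9 with EDTA, NaCl, BSA, spermidine and glycerol. Compound was 100 µM in DMSO, with 30 min incubation at 37 °C. Reactions were stopped with SDS and proteinase K at 70 °C for 15 min. Products were run on 1% agarose in TAE.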

| Compound | IC50 [1] | IC50 [2] | inhibition [5] | IC50 [12] | inhibition [13] | IC50 [3] | Activity [4] | Activity [6] | Activity [7] | Activity [8] | Activity [9] | Activity [10] | Activity [11] |
| --- | --- | --- | --- | --- | --- | --- | --- | --- | --- | --- | --- | --- | --- |
| COc1ccc(OC)c(/C=N/c2c(C#N)ncn2Cc2ccccc2Cl)c1 | 18 µM | 20 µM | – | – | – | 28.3 µM | Non-toxic | – | – | – | – | – | – |
| N#Cc1ncn(Cc2ccccc2Cl)c1/N=C/c1c[nH]c2ccccc12 | 10.9 µM | 15 µM | Active | – | – | 14.6 µM | Non-toxic | – | – | – | – | – | – |
| COc1cc([C@@H]2c3cc4c(cc3[C@@H](O[C@@H]3O[C@@H]5CO[C@@H](C)O[C@H]5[C@H](O)[C@H]3O)[C@H]3COC(=O)[C@H]23)OCO4)cc(OC)c1O [ETOPOSIDE] | 18.2 µM | 20.9 µM | Active | – | – | > 30 µM | Non-toxic | – | – | – | – | – | – |
| N#Cc1ncn(Cc2ccccc2Cl)c1/N=C/c1ccc(Cl)cc1 | 30.8 µM | 31 µM | – | – | – | 28.1 µM | Non-toxic | – | – | – | – | – | – |
| N#Cc1ncn(Cc2ccccc2Cl)c1/N=C/c1cc(Cl)cc(Cl)c1O | 7.5 µM | 12 µM | Active | 34.9 µM | inactive | 11.2 µM | Non-toxic | Dose-dependent effect | Dose-dependent effect | Dose-dependent effect | Active | Active | Active |
| COc1cc(/C=N/c2c(C#N)ncn2Cc2ccccc2Cl)ccc1O | 39 µM | > 40 µM | – | – | – | – | Non-toxic | – | – | – | – | – | – |

Second part, led by results:

| IC50 [1] | IC50 [2] | inhibition [5] | IC50 [12] | inhibition [13] | Compound | IC50 [3] | Activity [4] | Activity [6] | Activity [7] | Activity [8] | Activity [9] | Activity [10] | Activity [11] |
| --- | --- | --- | --- | --- | --- | --- | --- | --- | --- | --- | --- | --- | --- |
| 37 µM | 40 µM | – | – | – | N#Cc1ncn(Cc2ccccc2Cl)c1/N=C/c1ccccc1[N+](=O)[O-] | – | Non-toxic | – | – | – | – | – | – |
| 35.1 µM | 38.2 µM | – | – | – | N#Cc1ncn(Cc2ccccc2Cl)c1/N=C/c1ccc(O)cc1 | > 40 µM | Non-toxic | – | – | – | – | – | – |
| > 50 µM | > 50 µM | – | – | – | COc1ccc(/C=N/c2c(C#N)ncn2Cc2ccccc2Cl)cc1OC | – | Non-toxic | – | – | – | – | – | – |
